Data: ChEMBL document CHEMBL3044962, “Characterization of the antifungal activity on Botrytis cinerea of the natural diterpenoids kaurenoic acid and 3beta-hydroxy-kaurenoic acid” (2004)
Calls of active or inactive are those of the source. The rule behind the calls is not given here.

Legend:
Botrytis cinerea [1] = test: Antifungal activity against Botryotinia fuckeliana grown assessed as induction of production of laccase after 10 days relative to control; assay type: functional
In short: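 Mycelium pregrown 3 days at 22 °C in malt-yeast liquid, ground with glass beads and transferred to minimum medium with 1% pectin plus diterpenoid at 40 µg/mL. Culture filtrate taken at day 10. Laccase read with 0.1 mM syringaldazine in 50 mM sodium phosphate pH 6.0, 15 min at 22 °C, A530. 1 U = 0.1 absorbance increase per min. ≥5 experiments, ANOVA/LSD.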

Botrytis cinerea [2] = test: Antifungal activity against Botryotinia fuckeliana assessed as reduction in mycelial growth rate at 40 to 160 ug/ml up to 9 days (reference value: 1.82 cm/day); assay type: functional
Botrytis cinerea [3] = test: Antifungal activity against Botryotinia fuckeliana grown in malt-yeast extract medium assessed as inhibition of mycelial growth at 40 to 160 ug/ml; assay type: functional
In short: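 Strain G29 conidia at final 3 × 10^5 conidia/mL in malt-yeast extract medium or liquid minimum medium with 1% glucose. Diterpenoids added from methanol at final 40 µg/mL, methanol evaporated before inoculation. Grown in dark at 22 °C for 5 days. Mycelial wet weight gives % inhibition relative to methanol control. ≥5 independent experiments, mean ± SD.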

Botrytis cinerea [4] = test: Antifungal activity against Botryotinia fuckeliana inoculated in tomato leaf assessed as reduction in lesion area at 40 ug/ml after 4 days (Rvb =9.7 +/- 1.8 mm2 ); assay type: functional
Botrytis cinerea [5] = test: Antifungal activity against Botryotinia fuckeliana grown assessed as induction of production of p-nitrophenyl butyrate esterase after 20 days relative to control; assay type: functional
In short: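 Ground pregrown mycelium (3 days, malt-yeast, 22 °C) moved to minimum medium with 1% cutin or 1% pectin plus diterpenoid at 40 µg/mL, 22 °C. Filtrates sampled over 30 days. Esterase measured with 0.62 mM p-nitrophenylbutyrate in 100 mM sodium phosphate pH 8.0 with Triton X-100, 10 min at 22 °C, A405. 1 U releases 1 µmol p-nitrophenol/min.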

Botrytis cinerea [6] = test: Antifungal activity against Botryotinia fuckeliana assessed as inhibition of mycelial growth at 40 to 160 ug/ml up to 6 days; assay type: functional, organism-based
Botrytis cinerea [7] = test: Antifungal activity against Botryotinia fuckeliana assessed as inhibition of mycelial growth at 40 to 160 ug/ml up to 7 days; assay type: functional, organism-based
Botrytis cinerea [8] = test: Antifungal activity against Botryotinia fuckeliana grown assessed as membrane leakage measuring efflux of phosphorus at 100 ug/ml after 6 hr by ICP-OES analysis; assay type: functional, organism-based
In short: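 Pregrown mycelia held in 5 mM Tris-HCl pH 7.0 with diterpenoid at final 100 µg/mL (or methanol control) at 22 °C for 6 or 24 h. Phosphorus in the bathing medium measured by ICP-OES. Saponins (100 mg/mL in 10 mM sodium acetate pH 4.5, 6 h) served as positive control. ≥5 experiments, mean ± SD, ANOVA with LSD (P ≤ 0.05).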

For `C=C1C[C@@]23CC[C@H]4[C@@](C)(CCC[C@@]4(C)C(=O)O)[C@@H]2CC[C@@H]1C3` [KAURENOIC ACID], the Activity (Botrytis cinerea [1]) was “Active”, the GI (Botrytis cinerea [2]) was 1.49 cm/day and the “growth inhibition (GI)” value (Botrytis cinerea [3]) was “inactive”. The Activity (Botrytis cinerea [4]) was 7.5 mm2, the Ratio (Botrytis cinerea [5]) was 2 and the “growth inhibition (GI)” value (Botrytis cinerea [6]) was “Active”. The “growth inhibition (GI)” value (Botrytis cinerea [7]) was “Active” and the Activity (Botrytis cinerea [8]) was “Active”.
